Results from different studies.
Compare with care: the assays were run in different laboratories.
CA12: Carbonic anhydrase 12 (CA12, Homo sapiens, UniProt O43570)
USP51: Ubiquitin carboxyl-terminal hydrolase 51 (USP51, Homo sapiens, UniProt Q70EK9)
SLC6A3: Sodium-dependent dopamine transporter (SLC6A3, Homo sapiens, UniProt Q01959)
DRD3: D(3) dopamine receptor (DRD3, Homo sapiens, UniProt P35462)

Structure (SMILES)	target	test	system	conditions	inhibition
Cc1ccc(-c2nn(-c3ccccc3)cc2C2c3sc(=O)[nH]c3SC3C(=O)N(c4ccccc4)C(=O)C32)cc1 (stereo not drawn)	CA12	enzyme activity, inhibitor, absorbance		1 µM	56.2%
O=c1c(-c2ccc(O)cc2)coc2cc(O)ccc12	USP51	enzyme activity, inhibitor		5 µM	10%
Clc1ccc(C(c2ccccc2)c2nnnn2CCCN2CCC(CCc3ccccc3)CC2)cc1 (stereo not drawn)	SLC6A3	transporter uptake, inhibitor	HEK293	1 µM	78.4%
CCn1c2ccccc2c2cc(CNCCCN3CCOCC3)ccc21	DRD3	enzyme activity, inhibitor		10 µM	13.5%
Fc1ccc(C(c2ccc(F)cc2)c2nnnn2CCCN2CCC(Cc3ccccc3)CC2)cc1	SLC6A3	transporter uptake, inhibitor	HEK293	1 µM	93.5%
CC(O)c1ccc(-c2ccc(CNCCc3ccc(S(N)(=O)=O)cc3)o2)cc1 (stereo not drawn)	DRD3	enzyme activity, inhibitor		10 µM	-9.5%
O=C[C@H](O)[C@@H](O)[C@H](O)CO (racemic)	USP51	enzyme activity, inhibitor		5 µM	35%
Clc1ccc(C(c2ccccc2)c2nnnn2CCCCN2CCC(CCc3ccccc3)CC2)cc1 (stereo not drawn)	SLC6A3	transporter uptake, inhibitor	HEK293	1 µM	74.6%
O=C(O)c1cc(O)c(O)c(O)c1	USP51	enzyme activity, inhibitor		5 µM	99%
CCOC(=O)C1CSc2[nH]c(=O)sc2C1c1cn(-c2ccccc2)nc1-c1ccccc1 (stereo not drawn)	CA12	enzyme activity, inhibitor, absorbance		10 µM	72.5%
CC[C@H]1CN2CCc3cc(OC)c(OC)cc3[C@@H]2C[C@@H]1C[C@H]1NCCc2cc(OC)c(OC)cc21	USP51	enzyme activity, inhibitor		5 µM	20%
CCOc1ccc(N2C(=O)CC(NCCc3ccccc3Cl)C2=O)cc1 (stereo not drawn)	DRD3	enzyme activity, inhibitor		10 µM	2.43%
N#CC1CSc2[nH]c(=O)sc2C1c1cn(-c2ccccc2)nc1-c1ccc(Br)cc1 (stereo not drawn)	CA12	enzyme activity, inhibitor, absorbance		10 µM	84.7%
COc1ccc(C(C)=O)c(O)c1	USP51	enzyme activity, inhibitor		5 µM	18%
O=C(c1ccc(Cl)cc1)N(Cc1ccccc1)C1CCCCC1	Urotensin-2 receptor (UTS2R, Homo sapiens, UniProt Q9UKP6)	cell-free assay		10 µM	27.3%
O=C1C2CCCN2C(=O)N1CCCCN1CCN(c2cccc(C(F)(F)F)c2)CC1 (stereo not drawn)	DRD3	enzyme activity, inhibitor		10 µM	42.5%
Clc1ccc(C(c2ccccc2)c2nnnn2CCCN2CCC(Cc3ccccc3)CC2)cc1 (stereo not drawn)	SLC6A3	transporter uptake, inhibitor	HEK293	1 µM	93.8%
CCOC(=O)C1CSc2[nH]c(=O)sc2C1c1cn(-c2ccccc2)nc1-c1ccc(Br)cc1 (stereo not drawn)	CA12	enzyme activity, inhibitor, absorbance		0.1 µM	31.5%
Cc1ccccc1OCC(O)CN1CCN(CC(O)COc2ccccc2C)CC1 (stereo not drawn)	DRD3	enzyme activity, inhibitor		10 µM	-12.1%
C=C1C[C@@]2(O)O[C@@]3(C[C@H]2C(C)C)[C@@H](C)CC[C@@H]13	USP51	enzyme activity, inhibitor		5 µM	11%
CCN(CC)CCNC(=O)c1c(C)[nH]c(/C=C2\C(=O)Nc3ccc(F)cc32)c1C	Tyrosine-protein kinase Lyn (Lyn, Mus musculus, UniProt P25911)	enzyme activity, inhibitor		10 µM	98%
